In ChEMBL document CHEMBL1138784, “Rational design, synthesis, and biological evaluation of bis(pyrimido[5,6,1-de]acridines) and bis(pyrazolo[3,4,5-kl]acridine-5-carboxamides) as new anticancer agents” (J Med Chem, 2004):

Columns and labels:
PC-3 = experiment: Cytotoxicity against human PC3 cancer cell line was determined after 1 hr; assay type: functional, cell-based; conditions: PC-3, 1 h
Summary of the method: (§1)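 MTT colorimetric assay. Cells seeded by growth characteristics and preincubated 24 h, then exposed to drug for 1 h or 144 h at 37 °C, 5% CO2. H460M, MKN45 and PC-3 were grown in RPMI 1640 with 10% FCS. HCT116 was grown in D-MEM with 10% FBS and 2 mM glutamine.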

786-0 [1] = experiment: Percent growth of renal 786-O cell line was determined at 10e-8 M concentration after 48 h of exposing; assay type: functional, Homo sapiens
Summary of the method: (§2)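 NCI sulforhodamine B screen. Cells seeded by growth rate, 24 h drug-free, then 48 h exposure to 10^-8, 10^-6 or 10^-5 M. Protein-stain optical density expressed as percent growth relative to untreated control (100%); negative values indicate cell kill.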

MCF7 [2] = experiment: Percent growth of breast MCF-7 cell line was determined at 10e-8 M concentration after 48 hr of exposing; assay type: functional, Homo sapiens
MOLT-4 [3] = experiment: Percent growth of leukemia MOLT-4 cell line was determined at 10e-8 M concentration after 48 hr of exposing; assay type: functional, Homo sapiens; summary of the method: as §2
MOLT-4 [4] = experiment: Percent growth of leukemia MOLT-4 cell line was determined at 10e-6 M concentration after 48 h of exposing; assay type: functional, Homo sapiens; summary of the method: as §2
LoVo [5] = experiment: Ratio of IC50 against sensitive LoVo cell line and that of doxorubicin resistance LoVo cell line was determined after 1 hr exposure; assay type: functional, Homo sapiens
DU-145 [6] = experiment: Percent growth of prostate DU-145 cell line was determined at 10e-6 M concentration after 48 hr of exposing; assay type: functional, Homo sapiens
MCF7 [7] = experiment: Percent growth of breast MCF-7 cell line was determined at 10e-5 M concentration after 48 hr of exposing; assay type: functional, Homo sapiens
LoVo [8] = experiment: Cytotoxicity against human LoVo cancer cell line was determined after 1 hr; assay type: functional, cell-based
Summary of the method: (§3)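 MTT assay on doxorubicin-sensitive LoVo and resistant LoVo/Dx cells, 24 h preincubation, then 1 h or 144 h drug exposure at 37 °C, 5% CO2. IC50 in nM. Resistance index is IC50 on LoVo/Dx divided by IC50 on LoVo.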

[9] = Cytotoxicity is determined as the concentration required to inhibit the growth of human colon adenocarcinoma (HT-29) cell line
786-0 [10] = experiment: Percent growth of renal 786-O cell line was determined at 10e-6 M concentration after 48 h of exposing; assay type: functional, Homo sapiens; summary of the method: as §2
SW-620 [11] = experiment: Percent growth of colon SW-620 cell line was determined at 10e-5 M concentration after 48 hr of exposing; assay type: functional, Homo sapiens; summary of the method: as §2
LoVo [12] = experiment: Cytotoxicity against doxorubicin resistant LoVo cell line was determined against 1 hour; assay type: functional, cell-based; conditions: Homo sapiens; summary of the method: as §3
MCF7 [13] = experiment: Percent growth of breast MCF-7 cell line was determined at 10e-6 M concentration after 48 h of exposing; assay type: functional, Homo sapiens
SNB-19 [14] = experiment: Percent growth of CNS SNB-19 cell line was determined at 10e-5 M concentration after 48 hr of exposing; assay type: functional, Homo sapiens; summary of the method: as §2
Nucleic Acid = experiment: Binding site preference is determined as the ratio of Poly (dA-dT)2 to Poly (dG-dC)2; assay type: nucleic-acid assay
Summary of the method: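 Ethidium displacement fluorometry at pH 7.0 (10 mM Na2HPO4, 10 mM NaH2PO4, 1 mM EDTA) with 1.26 μM ethidium bromide and 1 μM [poly(dA-dT)]2 or [poly(dG-dC)]2, 20 °C. Ex 546 nm, em 595 nm, drug added serially from a DMSO stock. Preference taken from the [AT]/[GC] ratio of C50 values, counted significant only below 0.7 or above 1.3.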

MKN-45 = experiment: Cytotoxicity against human MKN45 cancer cell line was determined after 1 hr; assay type: functional, cell-based; conditions: MKN-45, 1 h; summary of the method: as §1
[15] = Cytotoxicity against human PC3 cancer cell line was determined after 144 hr; assay type: cell-based; conditions: Cancer cell lines; summary of the method: as §1
DU-145 [16] = experiment: Percent growth of prostate DU-145 cell line was determined at 10e-5 M concentration after 48 hr of exposing; assay type: functional, Homo sapiens
SNB-19 [17] = experiment: Percent growth of CNS SNB-19 cell line was determined at 10e-8 M concentration after 48 hr of exposing; assay type: functional, Homo sapiens; summary of the method: as §2
MOLT-4 [18] = experiment: Percent growth of leukemia MOLT-4 cell line was determined at 10e-5 M concentration after 48 hr of exposing; assay type: functional, Homo sapiens; summary of the method: as §2
SW-620 [19] = experiment: Percent growth of colon SW-620 cell line was determined at 10e-8 M concentration after 48 hr of exposing; assay type: functional, Homo sapiens; summary of the method: as §2
NCI-H460 [20] = experiment: Percent growth of lung NCI-H460 cell line was determined at 10e-6 M concentration after 48 hr of exposing; assay type: functional, Homo sapiens; summary of the method: as §2
SW-620 [21] = experiment: Percent growth of colon SW-620 cell line was determined at 10e-6 M concentration after 48 hr of exposing; assay type: functional, Homo sapiens; summary of the method: as §2
[22] = Cytotoxicity against human HCT116 cancer cell line was determined after 144 hr; assay type: cell-based; conditions: HCT-116, 144 h; summary of the method: as §1
[23] = Cytotoxicity against human LoVo cancer cell line was determined after 144 hr; assay type: cell-based; summary of the method: as §3
[24] = Percent growth of melanoma LOX IMV1 cell line was determined at 10e-5 M concentration after 48 hr of exposing; assay type: functional, Homo sapiens; summary of the method: as §2
DU-145 [25] = experiment: Percent growth of prostate DU-145 cell line was determined at 10e-8 M concentration after 48 h of exposing; assay type: functional, Homo sapiens
SNB-19 [26] = experiment: Percent growth of CNS SNB-19 cell line was determined at 10e-6 M concentration after 48 hr of exposing; assay type: functional, Homo sapiens; summary of the method: as §2
786-0 [27] = experiment: Percent growth of renal 786-O cell line was determined at 10e-5 M concentration after 48 hr of exposing; assay type: functional, Homo sapiens; summary of the method: as §2
[28] = Percent growth of melanoma LOX IMV1 cell line was determined at 10e-8 M concentration after 48 hr of exposing; assay type: functional, Homo sapiens; summary of the method: as §2
NCI-H460 [29] = experiment: Percent growth of lung NCI-H460 cell line was determined at 10e-5 M concentration after 48 hr of exposing; assay type: functional, Homo sapiens; summary of the method: as §2
[30] = Percent growth of melanoma LOX IMV1 cell line was determined at 10e-6 M concentration after 48 hr of exposing; assay type: functional, Homo sapiens; summary of the method: as §2
LoVo [31] = experiment: Cytotoxicity against doxorubicin resistant LoVo cell line was determined against 144 hrs; assay type: functional, cell-based; conditions: Homo sapiens; summary of the method: as §3
NCI-H460 [32] = experiment: Percent growth of lung NCI-H460 cell line was determined at 10e-8 M concentration after 48 hr of exposing; assay type: functional, Homo sapiens; summary of the method: as §2
OVCAR-4 [33] = experiment: Percent growth of ovarian OVCAR-4 cell line was determined at 10e-8 M concentration after 48 hr of exposing; assay type: functional, Homo sapiens; summary of the method: as §2
OVCAR-4 [34] = experiment: Percent growth of ovarian OVCAR-4 cell line was determined at 10e-6 M concentration after 48 hr of exposing; assay type: functional, Homo sapiens; summary of the method: as §2
HCT-116 = experiment: Cytotoxicity against human HCT116 cancer cell line was determined after 1 hr; assay type: functional, cell-based; conditions: HCT-116, 1 h; summary of the method: as §1
OVCAR-4 [35] = experiment: Percent growth of ovarian OVCAR-4 cell line was determined at 10e-5 M concentration after 48 hr of exposing; assay type: functional, Homo sapiens; summary of the method: as §2

Compound: CN(C)CCn1c(=O)c2ccc(NCCCN(C)CCCNc3ccc4c(=O)n(CCN(C)C)c(=O)n5c6ccccc6c(=O)c3c45)c3c(=O)c4ccccc4n(c1=O)c23
- IC50 (PC-3): 4.1 nM
- Growth (786-0 [1]): 34%
- Growth (MCF7 [2]): 31%
- Growth (MOLT-4 [3]): 9%
- Growth (MOLT-4 [4]): -26%
- Resistance index (LoVo [5]): 2.1
- Growth (DU-145 [6]): -13%
- Growth (MCF7 [7]): -96%
- IC50 (LoVo [8]): 5.2 nM
- IC50 [9]: < 0.1 nM
- Growth (786-0 [10]): 4%
- Growth (SW-620 [11]): -89%
- IC50 (LoVo [12]): 11 nM
- Growth (MCF7 [13]): 0%
- Growth (SNB-19 [14]): -53%
- Binding site preference (Nucleic Acid): 25
- IC50 (MKN-45): 0.01 nM
- IC50 [15]: 1.6 nM
- Growth (DU-145 [16]): -98%
- Growth (SNB-19 [17]): 32%
- Growth (MOLT-4 [18]): -71%
- Growth (SW-620 [19]): 26%
- Growth (NCI-H460 [20]): -22%
- Growth (SW-620 [21]): -25%
- IC50 [22]: 0.1 nM
- IC50 [23]: 0.31 nM
- Growth [24]: -82%
- Growth (DU-145 [25]): 37%
- Growth (SNB-19 [26]): 7%
- Growth (786-0 [27]): -100%
- Growth [28]: 25%
- Growth (NCI-H460 [29]): -95%
- Growth [30]: -43%
- IC50 (LoVo [31]): 3.1 nM
- Growth (NCI-H460 [32]): 13%
- Growth (OVCAR-4 [33]): 15%
- Growth (OVCAR-4 [34]): -53%
- IC50 (HCT-116): 0.72 nM
- Growth (OVCAR-4 [35]): -77%

Compound: COc1cccc2c1C(=O)c1c(O)c3c(c(O)c1C2=O)C[C@@](O)(C(=O)CO)C[C@@H]3O[C@H]1C[C@H](N)[C@H](O)[C@H](C)O1 [DOXORUBICIN]
- Resistance index (LoVo [5]): 11
- IC50 (LoVo [8]): 810 nM
- IC50 (LoVo [12]): 9100 nM
- IC50 (LoVo [31]): 2300 nM
